According to ChEMBL document CHEMBL4304739, “Discovery of 3-(Indol-5-yl)-indazole Derivatives as Novel Myeloid Differentiation Protein 2/Toll-like Receptor 4 Antagonists for Treatment of Acute Lung Injury” (J Med Chem, 2019):
Active and inactive are the calls of the source. No cut-off for these calls is given here.

How the values were obtained:
Peritoneal macrophage = assay: Cytotoxicity against ICR mouse peritoneal macrophages assessed as reduction in cell viability at 10 uM measured after 24 hrs by MTT assay; type: cell-based
Outline: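 Peritoneal macrophages from ICR mice, 2.0×10^4 cells/well in DMEM with 10% FBS. Cells exposed to compound for 24 h, then MTT (5 mg/ml in 0.9% NaCl) added for 4 h at 37 °C in 5% CO2. Absorbance read at 490 nm; final DMSO 0.1%.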

[1] = target: T1, Toll-like receptor 4/Ly96 (Mus musculus, UniProt Q9JHF9+Q9QUK6); assay: Inhibition of MD2-TLR4 protein-protein interaction in ICR mouse peritoneal macrophages assessed as reduction in LPS-induced TNFalpha production preincubated for 2 hrs followed by LPS-stimulation and measured after 22 hrs by ELISA
T1 sequence (Q9QUK6 whole entry): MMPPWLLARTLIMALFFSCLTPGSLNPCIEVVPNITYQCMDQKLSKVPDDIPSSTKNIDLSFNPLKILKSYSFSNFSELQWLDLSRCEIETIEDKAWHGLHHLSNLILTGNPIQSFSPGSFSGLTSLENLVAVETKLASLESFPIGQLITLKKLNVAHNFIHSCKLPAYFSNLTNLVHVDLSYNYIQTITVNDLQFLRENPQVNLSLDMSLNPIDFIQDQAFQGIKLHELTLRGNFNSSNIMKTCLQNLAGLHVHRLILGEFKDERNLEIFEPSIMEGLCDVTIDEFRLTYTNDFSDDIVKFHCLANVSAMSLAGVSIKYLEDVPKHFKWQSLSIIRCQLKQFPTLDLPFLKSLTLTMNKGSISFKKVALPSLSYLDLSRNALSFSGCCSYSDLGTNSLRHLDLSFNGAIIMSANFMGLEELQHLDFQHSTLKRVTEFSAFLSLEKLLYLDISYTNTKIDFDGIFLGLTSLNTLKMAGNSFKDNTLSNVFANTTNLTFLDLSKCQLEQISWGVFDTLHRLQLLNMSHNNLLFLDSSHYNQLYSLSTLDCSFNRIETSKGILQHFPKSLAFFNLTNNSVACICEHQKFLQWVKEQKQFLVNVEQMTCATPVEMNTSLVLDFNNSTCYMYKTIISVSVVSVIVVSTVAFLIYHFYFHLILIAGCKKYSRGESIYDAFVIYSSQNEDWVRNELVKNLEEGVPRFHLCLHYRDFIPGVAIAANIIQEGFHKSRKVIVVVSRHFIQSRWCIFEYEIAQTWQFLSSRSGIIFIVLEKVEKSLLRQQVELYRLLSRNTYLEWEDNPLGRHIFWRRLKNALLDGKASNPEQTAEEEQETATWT
T1 sequence (Q9JHF9 whole entry): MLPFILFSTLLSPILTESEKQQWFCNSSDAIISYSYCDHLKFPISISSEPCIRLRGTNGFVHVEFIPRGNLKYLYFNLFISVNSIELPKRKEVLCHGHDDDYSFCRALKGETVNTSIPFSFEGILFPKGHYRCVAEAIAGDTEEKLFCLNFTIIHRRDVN

[2] = target: T1, Toll-like receptor 4/Ly96; assay: Inhibition of MD2-TLR4 protein-protein interaction in ICR mouse peritoneal macrophages assessed as reduction in LPS-induced IL-6 production preincubated for 2 hrs followed by LPS-stimulation and measured after 22 hrs by ELISA
Mus musculus [3] = assay: Antiinflammatory activity in LPS-induced C57BL/6 mouse model of acute lung injury assessed as reduction in lung injury score at 10 mg/kg, iv pretreated for 15 mins followed by LPS stimulation and measured after 6 hrs; type: functional, organism-based
Outline: (§1)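 Male C57BL/6 mice (18−22 g; n=8 per group). Compound in 0.1% CMC-Na given by tail vein injection 15 min before intraperitoneal LPS (20 mg/kg); controls received saline. Mice were sacrificed 6 h after LPS, and serum and lung tissue were collected.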

Mus musculus [4] = assay: Antiinflammatory activity in LPS-induced C57BL/6 mouse model of acute lung injury assessed as reduction in F4/80 positive macrophage at 10 mg/kg, iv pretreated for 15 mins followed by LPS stimulation and measured after 6 hrs by ABC/hematoxylin staining-based immunohistochemistry analysis; type: functional, organism-based; outline: as §1

Row | Compound | Activity (Peritoneal macrophage) | also measured
1 | Cc1cccc(C(=O)Nc2ccc3[nH]nc(-c4ccc5c(ccn5CCO)c4)c3c2)n1 | Non-Toxic | –
2 | O=C(Nc1ccc2[nH]nc(-c3ccc4c(ccn4CCO)c3)c2c1)c1cccc(Cl)c1 | Non-Toxic | –
3 | O=[N+]([O-])c1ccc2[nH]nc(-c3ccc4c(ccn4CCO)c3)c2c1 | Non-Toxic | IC50 [1]: 6.99 µM; IC50 [2]: 0.84 µM
4 | O=C(Nc1ccc2[nH]nc(-c3ccc4c(ccn4CCO)c3)c2c1)c1c(Cl)cccc1Cl | Non-Toxic | IC50 [1]: 6.31 µM; IC50 [2]: 0.73 µM
5 | O=C(CCCl)Nc1ccc2[nH]nc(-c3ccc4c(ccn4CCO)c3)c2c1 | Non-Toxic | IC50 [1]: 3.47 µM; IC50 [2]: 4.57 µM
6 | O=C(Nc1ccc2c(c1)c(-c1ccc3[nH]ccc3c1)nn2Cc1ccccc1)c1c(Cl)cccc1Cl | Non-Toxic | –
7 | O=C(Nc1ccc2[nH]nc(-c3ccc4c(ccn4CCO)c3)c2c1)c1ccc(F)cc1 | Non-Toxic | –
8 | O=C(/C=C/c1ccccc1)Nc1ccc2[nH]nc(-c3ccc4c(ccn4CCO)c3)c2c1 | Non-Toxic | –
9 | O=C(Nc1ccc2[nH]nc(-c3ccc4c(ccn4CCO)c3)c2c1)c1ccc(Cl)cc1 | Non-Toxic | –
10 | COc1cc(OC)cc(C(=O)Nc2ccc3[nH]nc(-c4ccc5c(ccn5CCO)c4)c3c2)c1 | Non-Toxic | –
11 | CCC(=O)Nc1ccc2[nH]nc(-c3ccc4c(ccn4CCO)c3)c2c1 | Non-Toxic | –
12 | CC(=O)Nc1ccc2[nH]nc(-c3ccc4c(ccn4CCO)c3)c2c1 | Non-Toxic | –
13 | Cc1cccc(C(=O)Nc2ccc3[nH]nc(-c4ccc5c(ccn5CCO)c4)c3c2)c1 | Non-Toxic | –
14 | CCCn1c(-c2c[nH]c3ncccc23)nc2ccc(N3CCN(C)CC3)nc21 | – | Activity (Mus musculus [3]): Active; Activity (Mus musculus [4]): Active
15 | O=C(Nc1ccc2[nH]nc(-c3ccc4c(ccn4CCO)c3)c2c1)c1ccccn1 | Non-Toxic | –
16 | Nc1ccc2[nH]nc(-c3ccc4c(ccn4CCO)c3)c2c1 | Non-Toxic | –
